In ChEMBL document CHEMBL3044962, “Characterization of the antifungal activity on Botrytis cinerea of the natural diterpenoids kaurenoic acid and 3beta-hydroxy-kaurenoic acid” (2004):
Active and inactive are the calls of the source. No cut-off for these calls is given here.

Key:
[1] = system: Botrytis cinerea; assay: Antifungal activity against Botryotinia fuckeliana grown assessed as induction of production of p-nitrophenyl butyrate esterase after 20 days relative to control; assay type: functional
How it was run: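 Ground pregrown mycelium (3 days, malt-yeast, 22 °C) moved to minimum medium with 1% cutin or 1% pectin plus diterpenoid at 40 µg/mL, 22 °C. Filtrates sampled over 30 days. Esterase measured with 0.62 mM p-nitrophenylbutyrate in 100 mM sodium phosphate pH 8.0 with Triton X-100, 10 min at 22 °C, A405. 1 U releases 1 µmol p-nitrophenol/min.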

[2] = system: Botrytis cinerea; assay: Antifungal activity against Botryotinia fuckeliana grown assessed as membrane leakage measuring efflux of phosphorus at 100 ug/ml after 6 hr by ICP-OES analysis; assay type: functional, organism-based
How it was run: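 Pregrown mycelia held in 5 mM Tris-HCl pH 7.0 with diterpenoid at final 100 µg/mL (or methanol control) at 22 °C for 6 or 24 h. Phosphorus in the bathing medium measured by ICP-OES. Saponins (100 mg/mL in 10 mM sodium acetate pH 4.5, 6 h) served as positive control. ≥5 experiments, mean ± SD, ANOVA with LSD (P ≤ 0.05).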

[3] = system: Botrytis cinerea; assay: Antifungal activity against Botryotinia fuckeliana assessed as inhibition of mycelial growth at 40 to 160 ug/ml up to 7 days; assay type: functional, organism-based
[4] = system: Botrytis cinerea; assay: Antifungal activity against Botryotinia fuckeliana assessed as inhibition of mycelial growth at 40 to 160 ug/ml up to 6 days; assay type: functional, organism-based
[5] = system: Botrytis cinerea; assay: Antifungal activity against Botryotinia fuckeliana inoculated in tomato leaf assessed as reduction in lesion area at 40 ug/ml after 4 days (Rvb =9.7 +/- 1.8 mm2 ); assay type: functional
[6] = system: Botrytis cinerea; assay: Antifungal activity against Botryotinia fuckeliana grown assessed as induction of production of laccase after 10 days relative to control; assay type: functional
How it was run: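 Mycelium pregrown 3 days at 22 °C in malt-yeast liquid, ground with glass beads and transferred to minimum medium with 1% pectin plus diterpenoid at 40 µg/mL. Culture filtrate taken at day 10. Laccase read with 0.1 mM syringaldazine in 50 mM sodium phosphate pH 6.0, 15 min at 22 °C, A530. 1 U = 0.1 absorbance increase per min. ≥5 experiments, ANOVA/LSD.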

[7] = system: Botrytis cinerea; assay: Antifungal activity against Botryotinia fuckeliana assessed as reduction in mycelial growth rate at 40 to 160 ug/ml up to 9 days (reference value: 1.82 cm/day); assay type: functional
[8] = system: Botrytis cinerea; assay: Antifungal activity against Botryotinia fuckeliana grown in malt-yeast extract medium assessed as inhibition of mycelial growth at 40 to 160 ug/ml; assay type: functional
How it was run: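 Strain G29 conidia at final 3 × 10^5 conidia/mL in malt-yeast extract medium or liquid minimum medium with 1% glucose. Diterpenoids added from methanol at final 40 µg/mL, methanol evaporated before inoculation. Grown in dark at 22 °C for 5 days. Mycelial wet weight gives % inhibition relative to methanol control. ≥5 independent experiments, mean ± SD.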

## C=C1C[C@@]23CC[C@H]4[C@@](C)(CCC[C@@]4(C)C(=O)O)[C@@H]2CC[C@@H]1C3 [KAURENOIC ACID]
[1]
  Ratio: 2
[2]
  Activity: Active
[3]
  growth inhibition (GI): Active
[4]
  growth inhibition (GI): Active
[5]
  Activity: 7.5 mm2
[6]
  Activity: Active
[7]
  GI: 1.49 cm/day
[8]
  growth inhibition (GI): inactive
